In the library only some 27% were active in any assay of this set; here they are far more common.
CYP2C9 activ = human CYP2C9 activators, primary screen, biochemical, luminescence; Cytochrome P450 2C9 (Homo sapiens), P11712; 1.4% of 96,000 active; AID 1024, 2008; activation factor at 5 µM; recombinant CYP2C9, luciferin-H conversion; active compounds read high; factor 1 = untreated enzyme, 0 = blocked;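 active means activation factor of 2 or more for CYP2C9 at a 5 µM dose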;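 further: 0 = sulfaphenazole-blocked wells and 1 = vehicle-only wells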
CYP2C19 inhib = blockers of cytochrome P450 2C19 activity – biochemical, luminescence, ADME assay, primary screen; CYP2C19 Supersomes, luciferin-H EGE luminescence, 30 min; 21% of 96,000 active; P33261; AID 778, 2007; inhibition, % at 5 µM;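 active means CYP2C19 inhibition above a set limit at 5 µM in the primary screen, cut at about 50% in these data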;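 further: plate controls were negative control wells for no effect and 2.5 mM tranylcypromine positive control for full effect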
CYP2C9 inhib = blockers of cytochrome P450 2C9 activity – biochemical, luminescence, ADME assay, primary screen. inhibition, % at 5 µM. CYP2C9 Supersomes, luciferin-H conversion. AID 777, 2007. 20% of 96,000 active;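 active means blocking of liver enzyme CYP2C9 beyond about 50% at 5 µM, limit read from the data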
CYP2C19 activ = human CYP2C19 activators, primary screen, biochemical, luminescence; activation factor at 5 µM; recombinant CYP2C19, luciferin-H EGE luminescence; active compounds read high; 0 = fully inhibited enzyme, 1 = untreated enzyme; 96,000 tested, under 10 active; Cytochrome P450 2C19 (Homo sapiens), P33261;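 active means activation factor of at least 2 at 5 µM in the primary screen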;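 further: 0 = wells with 2.5 mM tranylcypromine and 1 = vehicle-only wells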
Rev-RRE block = HIV-1 Rev-RRE binding inhibitors, primary screen, biochemical, FRET, protein-RNA interaction; Rev peptide-RRE RNA binding; inhibition, % at 8 µM; 0.79% of 97,000 active; AID 704, 2007;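 active means inhibition above the screen-wide mean plus 3 SD, cut at about 35% in these data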;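 further: 0% = median DMSO wells and 100% = median Neomycin B control wells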
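Test system – labelled RRE RNA duplex and labelled Rev peptide · Reagent – labelled Rev peptide · Doses – one concentration, 8 µM nominal · Incubation – 5 + 15 min at 25 °C · Signal – FRET fluorescence readout · Read-out basis – % inhibition of FRET ratio versus controls · Control set – DMSO wells as 0% and neomycin B wells as 100% inhibition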
Cav3 T inh = Cav3.2 calcium influx blockers – cell-based, Fluo-4 calcium fluorescence, FDSS, MLSMR library, primary screen | Voltage-dependent T-type calcium channel subunit alpha-1H (Homo sapiens), O95180 | Cav3.2-expressing cells; active compounds read low | B-score at 10 µM | 4% of 100,000 active | AID 449739, 2010;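 active means single-dose well whose peak fluorescence ratio is a statistical outlier from its plate by either plate-standardised score or position-corrected B-score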
* hit, by the source's call; . = no result shown; [ ] = dose if it differs, or a comment.

SMILES	CYP2C9 activ	CYP2C19 inhib	CYP2C9 inhib	CYP2C19 activ	Rev-RRE block	Cav3 T inh
COC(=O)c1ccccc1NC(=O)CCNC(=O)Cn1cnc2ccccc2c1=O	0.9	-15	10	1.2	-1	0.027
CN(CC(CC(=O)Nc1nncs1)c1ccccc1)S(=O)(=O)c1ccc(Br)cc1 (stereo unspecified)	0.4	94*	57*	0.1	11	-9.5*
COc1ccc(C(C(=O)NC2CCCC2)N(Cc2ccccc2)C(=O)CNC(=O)c2ccco2)cc1 (stereo unspecified)	1	31	-1	0.7	8	-1.9
COc1ccc(/C=C/C(=O)c2sc(-c3ccccc3)nc2C)cc1	0.9	-5	12	1	10	-1.1
CC(OC(=O)CNC(=O)c1ccc2c(c1)OCO2)C(=O)NCCC1=CCCCC1 (stereo unspecified)	0.6	63*	41	0.4	5	-0.63
CCOc1ccc(NC(=O)CCC(=O)O)cc1	1.5	0	-46	1	12	-0.28
COC(=O)c1ccc(C)c(NS(=O)(=O)c2ccc3c(c2)OCCO3)c1	0.4	91*	62*	0.1	2	-1.6
CCOC(=O)/C(=N\Nc1ccc(Cl)cc1)c1csc(Nc2ccccc2)n1	0.1	12	87*	0.9	3	0.26
COCCNC(=O)c1onc(CSc2cccc(Cl)c2)c1C(=O)O	0.9	-16	14	1.2	3	0.29
COc1cccc(NC(=O)c2ccncc2)c1	1	36	3	0.6	10	0.57
COc1cc2c(cc1NC(=O)Nc1ccc(C)cc1)oc1ccccc12	0.7	6	34	0.9	11	-0.068
Cc1ccc(-c2nnn(CC(=O)Nc3cccc4c3CCCC4)n2)o1	0.9	52*	13	0.5	13	-0.076
O=C(Nc1nc(-c2nc3ccccc3s2)cs1)C1CC1	0.8	51*	19	0.5	.	-2.2
CC1CN(C(=O)CSc2nnc(-c3ccncc3)n2-c2ccccc2)CC(C)O1 (stereo unspecified)	0.8	76*	24	0.2	3	0.018
COc1ccc(-c2cc(C(=O)Nc3nc4c(C)cccc4s3)c3ccccc3n2)cc1OC	0.6	-4	35	1	2	-0.57
CCOC(=O)c1c(C)nc2sc3c(=O)n(-c4ccc(C(C)=O)cc4)nnc3c2c1-c1ccc(OC)cc1	0.5	59*	48	0.4	-6	-0.69
COc1ccc(Cc2nc(-c3ccc(Br)o3)no2)cc1OC	0.4	88*	65*	0.1	4	-1.2
COC(=O)COc1cccc(NC(=O)COc2ccccc2)c1	0.9	3	6	1	2	0.025
Cc1cc(C)c2[nH]c(=O)c(CN(CC3CCCO3)S(=O)(=O)c3ccc4c(c3)OCCO4)cc2c1 (stereo unspecified)	0.1	78*	92*	0.2	-3	-2.9
CC1(C)CC(=O)C2=C(C1)OC1=C(C(=O)CC(C)(C)C1)C2c1ccc(O)cc1O	2.5*	20	-147	0.8	94*[fluorescence artefact?]	-4.7*
Cc1ccc(Cl)cc1NC(=O)c1ccc(CSc2nnnn2C)cc1	1.2	1	-24	1	13	-1.9
Cc1c(C(=O)O)sc(=S)n1CCOc1ccccc1	0.9	2	12	1	3	0.61
O=C(c1ccccc1)c1cnc(-c2ccc(Cl)cc2)s1	0.6	34	37	0.7	3	0.13
COC(=O)C1=C(C)N(CC(C)C)C(=O)C1	0.8	71*	23	0.3	-1	0.042
CCOc1ccccc1OCC(=O)NN1Cc2ccccc2C1=N	1.3	4	-26	1	7	-0.22
SMILES	CYP2C9 activ	CYP2C19 inhib	CYP2C9 inhib	CYP2C19 activ	Rev-RRE block	Cav3 T inh
CS(=O)(=O)N(CC(=O)NCc1cccnc1)Cc1ccc(Cl)cc1	0.5	97*	54*	0	0	0.8
COc1ccc(NS(=O)(=O)c2ccc(NC(=O)c3cnn4c(C(F)F)cc(-c5ccc(C)cc5)nc34)cc2)cc1	0.4	17	60*	0.8	7	-1.4
COc1ccc(C(=O)Nn2c(SCC(=O)c3ccccc3)nc3ccccc3c2=O)cc1	0.6	-3	37	1	4	.
C=CCNC(=O)c1ccccc1NC(=O)c1ccc(Cl)c(S(=O)(=O)Nc2cc(C)ccc2C)c1	1	6	-2	0.9	0	0.18
CCn1[nH]c(=O)c(=Nc2c(C)n(C)n(-c3ccccc3)c2=O)cc1-c1ccc(Cl)cc1	0.6	4	41	1	2	-3.7
O=S(=O)(CCc1nc2ccccc2s1)c1ccc2ccccc2c1	1.8	12	-83	0.9	10	-0.49
Cc1cc2oc3c(c(=O)c2cc1C)C(c1cccc(Br)c1)N(Cc1ccco1)C3=O (stereo unspecified)	0	98*	95*	0	-4	-3.5
Cc1cccc(CN2CCCC(C(=O)N3CCc4ccccc4C3)C2)c1 (stereo unspecified)	0.9	64*	14	0.4	3	0.061
O=C(CS(=O)(=O)Cc1ccccc1)Nc1ncccn1	1	13	5	0.9	9	-0.018
Cc1cccc(Nc2ncc3c(n2)CC(c2ccco2)CC3=O)c1 (stereo unspecified)	0.8	4	16	1	2	.
CCN1CCN(c2ncc(C(=O)N3CCCc4ccccc43)c3ccccc23)CC1	0.7	81*	26	0.2	.	1.1
CC(=O)Nc1ccccc1Nc1cc(C#N)c(C#N)cc1[N+](=O)[O-]	1	13	3	0.9	4	1.4
CCOC(=O)COc1ccc(S(=O)(=O)NCc2ccco2)cc1	0.6	73*	42	0.3	8	0.093
CC1Cc2ccccc2N1C(=O)COC(=O)c1cccnc1Cl (stereo unspecified)	1	53*	4	0.5	4	1.2
CC1CCN(c2ccccc2NC(=O)c2ccc(F)cc2)CC1	0.8	7	22	0.9	22	-3.5
CCn1c(SCC(=O)Nc2ccc(OC)c(OC)c2)nnc1-c1cccs1	0.9	5	7	0.9	.	0.27
CC(=O)Nc1ccc(NS(=O)(=O)Cc2ccccc2)cc1	0.6	58*	37	0.4	8	-0.041
CCOC(=O)CCSc1nc(C)cc(C(F)(F)F)c1C#N	0.7	61*	29	0.4	80*	-0.96
Cc1ccc(N2C(=O)N(CC(=O)N3CCCc4ccccc43)C(=O)C2C)cc1 (stereo unspecified)	1	12	4	0.9	7	-0.37
CCOC(=O)NC(O)C(=O)c1cccs1 (stereo unspecified)	1.1	-9	-9	1.1	11	0.84

Screening data: PubChem, several laboratories
